In ChEMBL document CHEMBL1139031, “Synthesis and insecticidal activity of fluorinated 2-(2,6-dichloro-4-trifluoromethylphenyl)-2,4,5,6-tetrahydrocyclopentapyrazoles” (Bioorg Med Chem Lett, 2006):

How the values were obtained:
GABA receptor subunit = molecular target: T1, GABA receptor subunit (Musca domestica, UniProt Q75NA5); test: Displacement of [3H]EBOB from housefly neuronal membrane GABA receptor
T1 sequence (Q75NA5 whole entry): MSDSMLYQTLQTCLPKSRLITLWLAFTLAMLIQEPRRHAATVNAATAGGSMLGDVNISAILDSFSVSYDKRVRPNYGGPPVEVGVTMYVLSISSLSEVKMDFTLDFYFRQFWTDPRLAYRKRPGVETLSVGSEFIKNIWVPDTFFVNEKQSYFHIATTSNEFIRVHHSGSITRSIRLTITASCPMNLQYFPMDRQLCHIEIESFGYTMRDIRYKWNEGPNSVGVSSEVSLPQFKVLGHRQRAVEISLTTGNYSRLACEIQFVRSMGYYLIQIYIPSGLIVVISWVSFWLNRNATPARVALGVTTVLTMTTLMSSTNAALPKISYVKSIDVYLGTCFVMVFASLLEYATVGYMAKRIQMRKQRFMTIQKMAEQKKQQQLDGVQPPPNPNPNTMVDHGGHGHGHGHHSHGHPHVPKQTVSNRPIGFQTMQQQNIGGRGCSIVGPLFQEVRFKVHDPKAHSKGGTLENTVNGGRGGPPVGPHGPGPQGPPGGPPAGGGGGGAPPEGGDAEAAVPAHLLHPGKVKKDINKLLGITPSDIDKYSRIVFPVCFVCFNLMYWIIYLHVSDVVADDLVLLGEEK
In short: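 Housefly neuronal membranes (0.5–1.0 mg/mL in added buffer) with 5.2 nM [3H]EBOB in ice-cold 10 mM phosphate, 300 mM NaCl, pH 7.5; DMSO compound solutions. Incubated 45 min at 24 °C, then filtered on polyethylenimine-soaked glass fiber; bound radioactivity counted. Membrane-free wells served as controls. Actives were retested at 24–48 final concentrations, and IC50 was taken at 50% of maximal inhibition.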

[1] = molecular target: GABA-A receptor; anion channel; test: Binding affinity to mouse brain GABA receptor
In short: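 Displacement of [3H]EBOB (5.2 nM, 38 Ci/mmol) from neuronal membranes (0.5–1.0 mg/mL), housefly or mouse brain, in ice-cold 10 mM phosphate, 300 mM NaCl, pH 7.5. Compound added from DMSO. Membrane-free wells served as controls. Incubated 45 min at 24 °C, then filtered on polyethylenimine-soaked glass fiber and bound radioactivity counted. IC50 (50% of maximal inhibition) taken from 24–48 concentrations.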

[2] = Selectivity for housefly GABA receptor over mouse GABA receptor
Ctenocephalides felis [3] = test: Insecticidal activity against cyclodiene resistant allele-homozygous serine S/S flea by contact assay; assay type: functional
In short: (§1)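 Contact vial assay with cat fleas of the cyclodiene-resistant homozygous serine (CO) or sensitive homozygous alanine (ARC) strain. Compound in DMSO was dried onto a glass-fiber disk for 24–48 h, and a DMSO-only disk was the control. Twenty newly emerged fleas, sedated at 0–4 °C, were sealed in each vial and held in the dark. Dead fleas were counted after 24 h, and percentage mortality was calculated.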

Ctenocephalides felis [4] = test: Insecticidal activity against ARC sensitive homozygous alanine A/A flea at 100 mM by contact assay; assay type: functional; in short: as §1
Musca domestica [5] = test: Insecticidal activity against housefly by contact assay; assay type: functional; parameters: concentration or dose not given beside the values
In short: (§2)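 Newly emerged houseflies were CO2-sedated and fed 10% sucrose for 2–4 h. Compound in DMSO with isopropanol was rolled to coat glass tubes and air-dried for 24–48 h, with a DMSO-only control. Twenty flies, sedated by refrigeration at 0–4 °C, were placed in each tube. Healthy, moribund and dead flies were counted after 24 h.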

Mus musculus [6] = species on record: Mus musculus; test: (§3) Half life in mouse liver microsome; assay type: ADME; conditions: microsomes
Mus musculus [7] = species on record: Mus musculus; test: Clearance in mouse; assay type: ADME, organism-based; conditions: in vitro
Canis familiaris [8] = species on record: Canis familiaris; test: Clearance in dog; assay type: ADME, organism-based, Canis lupus familiaris; conditions: in vitro
[9] = (§4) Half life in dog liver microsome; assay type: ADME, Canis lupus familiaris; conditions: liver microsomes
Musca domestica [10] = test: Insecticidal activity against housefly at 100 mM by contact assay; assay type: functional; conditions: for LC50: Musca domestica, read-out: LD50 (the source's name); in short: as §2
[11] = as §3; assay type: ADME; conditions: liver microsomes
Canis familiaris [12] = species on record: Canis familiaris; test: as §4; assay type: ADME, Canis lupus familiaris; conditions: microsomes
Ctenocephalides felis [13] = test: Insecticidal activity against heterozygous S/A flea by contact assay; assay type: functional
Ctenocephalides felis [14] = test: Insecticidal activity against cyclodiene resistant allele-homozygous serine S/S flea at 100 mM by contact assay; assay type: functional; in short: as §1
[15] = read-out: LD50 (the source's name)

SMILES	IC50 (GABA receptor subunit) [µM]	IC50 [1] [µM]	selectivity ratio [2]	LC50 (Ctenocephalides felis [3]; [15]) [µM]	Activity (Ctenocephalides felis [4]) [%]	Activity (Musca domestica [5]) [%]	Activity (Ctenocephalides felis [14]) [%]	other results
FC(F)(F)c1cc(Cl)c(-n2cc3c(n2)CC(F)(F)C3(F)F)c(Cl)c1	< 0.1	0.05	> 0.5	< 500	100			
CC1(O)c2cn(-c3c(Cl)cc(C(F)(F)F)cc3Cl)nc2CC1(F)F (stereo unspecified)		2.3	23	10000	100	72		T1/2 (Mus musculus [6]): Stable; CL (Mus musculus [7]): Stable; CL (Canis familiaris [8]): 296.9 pmol/min/mg; half-life [9]: 8.45 h
FC(F)(F)c1cc(Cl)c(-n2cc3c(n2)CCC3(F)F)c(Cl)c1	> 0.1	1	< 10	1000	100			LC50 (Musca domestica [10]): 88000 µM
CC1(O)c2cn(-c3c(Cl)cc(C(F)(F)F)cc3Cl)nc2C(F)C1F (stereo unspecified)		> 10	> 28	5000	100	100		
FC1CCc2cn(-c3c(Cl)cc(C(F)(F)F)cc3Cl)nc21 (stereo unspecified)	0.29	2.9	10	11000	95	85		
FC1Cc2nn(-c3c(Cl)cc(C(F)(F)F)cc3Cl)cc2C1(F)F (stereo unspecified)	< 0.1	1	> 10	1000	100	100		half-life [11]: 1.08 h; CL (Mus musculus [7]): 109.2 pmol/min/mg; CL (Canis familiaris [8]): Stable; T1/2 (Canis familiaris [12]): Stable
FC1c2nn(-c3c(Cl)cc(C(F)(F)F)cc3Cl)cc2C(F)(F)C1F (stereo unspecified)		0.175		< 500	100			LC50 (Musca domestica [10]): 400 µM
FC1Cc2cn(-c3c(Cl)cc(C(F)(F)F)cc3Cl)nc2C1F (stereo unspecified)	0.2	1	5		100			LC50 (Musca domestica [10]): 79000 µM; half-life [11]: 0.373 h; CL (Mus musculus [7]): 255.1 pmol/min/mg; CL (Canis familiaris [8]): Stable; T1/2 (Canis familiaris [12]): Stable
O=C1CCc2nn(-c3c(Cl)cc(C(F)(F)F)cc3Cl)cc21	0.47	20	42		16.5			LC50 (Musca domestica [10]): 81000 µM
FC1(F)Cc2cn(-c3c(Cl)cc(C(F)(F)F)cc3Cl)nc2C1	0.2	0.175	1	2000	100	87.9		
CC1CCc2nn(-c3c(Cl)cc(C(F)(F)F)cc3Cl)cc21 (stereo unspecified)	0.03	3.8	126		100			Activity (Musca domestica [10]): 10%; LC50 (Ctenocephalides felis [3]; read-out: LC50): 10000 µM; LC50 (Ctenocephalides felis [13]): 3000 µM
O=C1c2cn(-c3c(Cl)cc(C(F)(F)F)cc3Cl)nc2CC1F (stereo unspecified)	0.32	3.2	10		95.4	57.5	10.8	
FC1CCc2nn(-c3c(Cl)cc(C(F)(F)F)cc3Cl)cc21 (stereo unspecified)	1.7	> 10	> 5			7	36	
FC(F)(F)c1cc(Cl)c(-n2cc3c(n2)C(F)(F)CC3)c(Cl)c1		2.8		15000	100			
O=C1CC(F)(F)c2nn(-c3c(Cl)cc(C(F)(F)F)cc3Cl)cc21					40	6	1	
COC1(C)c2cn(-c3c(Cl)cc(C(F)(F)F)cc3Cl)nc2CC1F (stereo unspecified)	0.1	12	120	1800	100			half-life [11]: 2.42 h; CL (Mus musculus [7]): 34.1 pmol/min/mg; CL (Canis familiaris [8]): Stable; T1/2 (Canis familiaris [12]): Stable
FC(F)(F)c1cc(Cl)c(-n2cc3c(n2)CCC3)c(Cl)c1		1.6	19		100			Activity (Musca domestica [10]): 30%; LC50 (Ctenocephalides felis [3]; read-out: LC50): 8000 µM; LC50 (Ctenocephalides felis [13]): 7000 µM
COC1CC(F)(F)c2nn(-c3c(Cl)cc(C(F)(F)F)cc3Cl)cc21 (stereo unspecified)		3.7			100	22	3	
O=C1c2cn(-c3c(Cl)cc(C(F)(F)F)cc3Cl)nc2CC1(F)F					40	6	1	
CC1(F)CC(F)(F)c2nn(-c3c(Cl)cc(C(F)(F)F)cc3Cl)cc21 (stereo unspecified)		> 10			100	16.7	3	
FC(F)(F)c1cc(Cl)c(-n2cc3c(n2)C(F)(F)CC3(F)F)c(Cl)c1	0.074	0.3	4		100	93.9	60.7	
